Assay outcomes deposited in PubChem by several laboratories.
Only some compounds are listed: those with a hit (about 3.3% of all), similar ones and a draw of the others.
ATG4B inhibitor = ATG4B (human) cysteine protease inhibition; 340,000 compounds, 0.51% hits; Q9Y4P1; ATG4B cleavage of LC3-PLA2, NBD-HPC fluorescence, 1 h; inhibition, % at 8.33 µM; in the data active means inhibition above about 40%
Myeloid diff MLP = myeloid differentiation induction; ER-HoxA9 myeloid progenitors, lysozyme-GFP differentiation, flow cytometry; calls only at 10 µM; 360,000 compounds, 1% hits; AID 624256;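 active means normalized GFP-positive differentiation at or above the plate's own cutoff, the solvent-only control mean plus 3 SD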;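 further: cells exposed to compound for four days before flow analysis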
ABCB6 inh MLPCN = blocks the human ABCB6 transporter. Q9NP58. AID 602162. 360,000 compounds, 0.19% hits. K562-ABCB6 porphyrin accumulation, flow cytometry, 1 h; active compounds read low. fluorescence ratio to DMSO, % at 10 µM;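 active means fluorescence ratio to DMSO below 75%, the collection mean minus 3 SD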;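 further: signal is porphyrin accumulated inside mitochondria; 100% equals median channel fluorescence of DMSO control wells; lower ratio means ABCB6 inhibition with less porphyrin fluorescence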
Target sequence (Q9NP58 whole entry, looked up): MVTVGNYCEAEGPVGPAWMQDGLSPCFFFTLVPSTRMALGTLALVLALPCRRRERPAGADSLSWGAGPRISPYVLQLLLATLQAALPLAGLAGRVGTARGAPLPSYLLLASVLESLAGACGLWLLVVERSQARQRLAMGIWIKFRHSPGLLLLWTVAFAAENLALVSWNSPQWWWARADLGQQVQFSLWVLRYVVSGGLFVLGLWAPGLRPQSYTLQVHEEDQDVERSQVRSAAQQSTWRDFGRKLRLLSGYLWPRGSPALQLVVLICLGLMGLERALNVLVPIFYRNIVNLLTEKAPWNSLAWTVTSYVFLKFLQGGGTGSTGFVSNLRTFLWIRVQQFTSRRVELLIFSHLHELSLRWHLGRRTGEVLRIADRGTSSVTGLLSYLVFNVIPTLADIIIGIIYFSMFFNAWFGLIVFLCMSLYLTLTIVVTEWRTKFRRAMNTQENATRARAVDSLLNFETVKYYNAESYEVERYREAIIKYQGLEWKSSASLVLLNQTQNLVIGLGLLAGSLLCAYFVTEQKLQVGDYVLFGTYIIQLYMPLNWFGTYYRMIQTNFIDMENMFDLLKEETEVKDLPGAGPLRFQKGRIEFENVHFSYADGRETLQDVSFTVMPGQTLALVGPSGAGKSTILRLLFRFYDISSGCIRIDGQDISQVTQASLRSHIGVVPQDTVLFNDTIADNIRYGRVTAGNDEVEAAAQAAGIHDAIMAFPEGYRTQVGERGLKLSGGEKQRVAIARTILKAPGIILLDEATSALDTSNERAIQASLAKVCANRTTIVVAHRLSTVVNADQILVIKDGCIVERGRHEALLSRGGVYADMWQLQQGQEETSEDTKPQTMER
CendR NRP1 mod = modulators of CendR peptide binding to human neuropilin-1. O14786. FAM-RPARPAR peptide binding to NRP-1, fluorescence polarization. inhibition, % at 25 µM. 360,000 compounds, 0.85% hits. AID 602438;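 active means inhibition or corrected inhibition above about 18%, plus a signal ratio from 0.5 to 1.5, limit read from the data, passing the limit was not always enough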
Exocytosis inh = lytic granule exocytosis inhibition; inhibition, % at 10 µM; TALL-104 LAMP-1 surface exposure, flow cytometry; cells stimulated with thapsigargin and PMA; 360,000 compounds, 0.66% hits; AID 651702;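 active means inhibition above about 55%, limit read from the data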
Arrestin-AP2 inh = inhibitors of human beta-arrestin and AP2 interaction | FITC-arrestin peptide / GST-AP2 beads, flow cytometry; AP2 beta2 appendage carries R879A mutation | inhibition, % at 10 µM | AID 504490 | 340,000 compounds, 0.31% hits;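 active means inhibition above a set limit, near 3 SD of compounds lacking own fluorescence, cut at about 54% in these data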;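 further: plate controls were DMSO wells for no effect and 5 µM unlabelled arrestin peptide for full effect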
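System: GST-AP2 R879A glutathione beads. Medium: PBS with 0.05% Tween 20 and 0.1% BSA. Also added: FITC-arrestin peptide, 50 nM. Incubation: 12 min plus 1 h, RT. Measured by: high-throughput flow cytometry of beads, ex 488, em 535 nm. Evaluation: percent drop in bead-associated FITC signal.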
ATG4B conf = confirmation of human ATG4B inhibitors | inhibition, % at 8.33 µM | shares compounds with ATG4B inhibitor | 320 compounds, 92% hits | ATG4B protease fluorescent substrate cleavage assay; in the data active means inhibition above about 39%
PLA2 ctr = inhibits human PLA2, flagging false ATG4B inhibitors; AID 588402; 1,600 compounds, 66% hits; purified PLA2, NBD-C6-HPC fluorescence, 45 min; inhibition, % at 8.33 µM; shares compounds with ATG4B inhibitor; in the data active means inhibition above about 50%
An asterisk follows results filed as active; i = inactive; ? = inconclusive; · = no result shown; + = active, no number.

SMILES | ATG4B inhibitor | Myeloid diff MLP | ABCB6 inh MLPCN | CendR NRP1 mod | Exocytosis inh | Arrestin-AP2 inh | PLA2 ctr | others
Cc1sc(NC(=O)c2ccccc2)c(C(=O)c2ccccc2)c1C | 50* | i | 97 | -3 | 1 | 3 | 43 | ATG4B conf=73*
Cc1c(Br)cccc1NC(=O)C1(C)CCN1Cc1ccc(OC(C)C)cc1 (centres undefined) | · | i | 99 | -1 | -1 | · | ·
O=C(Nc1ccc(Oc2cccc(C(F)(F)F)c2)nc1)c1cccs1 | 17 | i | 97 | 5 | 3 | 4 | ·
COc1ccc(OC)c(-c2cc(C(=O)N3CCCc4ccccc43)no2)c1 | 47* | i | 99 | 10 | -3 | 4 | 31 | ATG4B conf=68*
COc1ccc(C)c(-n2c(=O)n(Cc3ccccc3)c(=O)c3[nH]cnc32)c1 | 5 | i | 95 | -2 | -8 | -5 | ·
CCOc1ccc(CCNC(=O)Cn2cccc2C(=O)c2ccccc2C)cc1OCC | 5 | i | 100 | 2 | -1 | 4 | ·
COC(=O)CCC(=O)Nc1ccccc1C(N)=O | -6 | i | 97 | 0 | 19 | 0 | ·
O=C(CSc1nc2c(c(=O)n1-c1ccc(Cl)cc1)SCC2)Nc1nccs1 | 61* | i | 96 | 9 | 5 | 21 | 80*
NC(=O)NC(CC(=O)NCc1ccc2c(c1)OCO2)c1ccccc1Cl (centres undefined) | -4 | i | 98 | 9 | 15 | 30 | ·
C=CCn1nnnc1SCC(=O)Nc1ccc(C(=O)OC)cc1 | -3 | i | 106 | 1 | 0 | 5 | ·
O=C(O)c1ccccc1NC(c1ccccc1)c1ccc(Cl)cc1 (centres undefined) | 85* | i | 96 | 1 | -4 | 0 | 87*
CCc1nc2ccc(C(=O)NCCC(C)C)cn2c1N(CC)CCN(C)C | · | i | 100 | -10 | 1 | · | ·
O=C(Nc1ccc(S(=O)(=O)NC2=NCCCCC2)cc1)c1cc(S(=O)(=O)N2CCOCC2)ccc1F | -5 | i | 97 | 3 | -4 | -4 | ·
CCc1cccc(C)c1NC(=O)COC(=O)c1c2c(nc3ccccc13)/C(=C\c1cccs1)CCC2 | 46* | i | 113 | 0 | 5 | 0 | 47
CN(Cc1ccco1)c1ncnc2ccc(-c3ccc4c(ccn4C)c3)cc12 | -6 | ? | 100 | 5 | 5 | 6 | ·
Nc1c(C=C2C=CC(=O)C=C2)c(=O)nc2snc(SCc3ccccc3)n12 | 40* | i | 99 | -24 | 7 | 36 | 32 | ATG4B conf=76*
Cc1ccc(S(=O)(=O)N2[C@@H](c3ccc(C(C)(C)C)cc3)C(C(=O)O)=CC[C@H]2c2cccc(Cl)c2)cc1 | 41* | i | 91 | -31 | 2 | 9 | 61*
Cc1cc(C)c(-c2c(N)cc(Br)cc2Br)c(N)c1 | 57* | i | 98 | 10 | 10 | 3 | 65*
CCC1(CC)NC(=O)N(CC(=O)OCC(=O)Nc2ccc(F)c(F)c2F)C1=O | 0 | i | 91 | 1 | -2 | 0 | ·
NC(=O)CSc1nnc(-c2cccs2)n1Cc1ccco1 | -10 | i | 99 | -1 | -4 | 21 | ·
COc1cc(C=NNc2ccc(S(=O)(=O)Nc3ccccc3C(=O)O)cc2[N+](=O)[O-])ccc1O | 46* | i | 96 | 7 | 6 | -3 | 63*
Cc1c(Cl)cccc1NC(=S)NCc1cccs1 | 57* | i | 99 | -11 | 0 | · | 69*
Cc1sc2nc(C3CC3)nc(N3CCN(C(=O)c4ccc(Cl)cc4)CC3)c2c1C | 50* | i | 102 | 6 | 23 | 0 | 69*
C/C(=N\Nc1ccc(C(=O)O)cc1)c1ccc(S(=O)(=O)NCc2ccco2)cc1 | 6 | i | 100 | 4 | -6 | -8 | ·
CCCCCCSc1ccc([C@@H]2[C@H]3C(=O)N(CC)C(=O)[C@H]3[C@]3(C(=O)OC)CCCN23)cc1 | -7 | i | 96 | -37 | -5 | -10 | ·
SMILES | ATG4B inhibitor | Myeloid diff MLP | ABCB6 inh MLPCN | CendR NRP1 mod | Exocytosis inh | Arrestin-AP2 inh | PLA2 ctr | others
C=CCn1c(SCC(=O)c2ccccc2)nnc1-c1cc2ccccc2o1 | 62* | i | 92 | -6 | -6 | -3 | 62*
O=C1c2ccccc2[C@@H]2CC(O)C(O)CCN12 (some centres undefined) | 14 | i | 96 | 8 | 3 | 11 | ·
Cc1ccc(-c2nc3c(Cl)cc(C(F)(F)F)cn3c2Cc2cccc(F)c2)cc1 | · | i | 97 | -4 | -2 | · | ·
S=C(NCCSCc1ccc(Cl)c(Cl)c1)Nc1ccccc1 | 41* | i | 100 | 5 | 1 | 1 | 45 | ATG4B conf=64*
Cc1nn(CCC(N)=O)c2nc(-c3cccs3)cc(C(F)(F)F)c12 | 86* | · | 95 | -28 | -1 | -4 | 84*
Cc1ccc(NC(=S)NNc2ccc([N+](=O)[O-])cc2S(=O)(=O)Nc2ccccc2C(=O)O)cc1C | 74* | i | 100 | -10 | -2 | 38 | 71*
CC1=C(C(=O)Nc2cccc(C(=O)NCc3ccccc3C)c2)SCCO1 | 54* | i | 96 | 13 | -2 | 37 | 64*
COc1ccc(CNC(=O)C(c2ccc(C)o2)N(C(=O)c2csnn2)c2ccc(C(C)C)cc2)cc1 (centres undefined) | 43* | i | 95 | -9 | -2 | -5 | 41
COc1cc(C2Nc3cc(Cl)c(S(N)(=O)=O)cc3S(=O)(=O)N2)ccc1OCc1ccccc1 (centres undefined) | 84* | i | 87 | -7 | 0 | -8 | 85*
CCN1C(=O)/C(=C/C=C2/Sc3ccccc3N2CCO)SC1=S | 3 | i | 290 | -124 | -1 | -4 | ·
Cc1nc(SCC(=O)c2cc(C)n(C3CC3)c2C)c2ccccc2n1 | · | i | 97 | -19 | -4 | · | ·
C=C1CCC[C@]2(C)C[C@H]3OC(=O)C(CN4CC(C)OC(C)C4)[C@H]3C[C@@H]12 (some centres undefined) | 1 | i | 99 | 0 | -3 | 29 | ·
Cc1cccc2nc(-c3cccnc3)c(NCCC(C)C)n12 | 40* | i | 92 | 0 | 5 | 20 | 51*
COc1ccc(-c2csc(N(CCCN(C)C)C(=O)c3ccc(OC)c(OC)c3)n2)cc1 | · | i | 95 | 5 | 7 | · | ·
O=c1c2ccccc2nc(SCc2nnc(-c3ccccc3)o2)n1-c1ccccc1 | 72* | i | 93 | 7 | 8 | -7 | 73*
Cc1oc(-c2cccc(Cl)c2)nc1CS(=O)(=O)CC(=O)NCCCN1CCOCC1 | -4 | i | 98 | 5 | -2 | -3 | ·
